Data as given in ChEMBL document CHEMBL4811293, “Novel irreversible covalent BTK inhibitors discovered using DNA-encoded chemistry” (Bioorg Med Chem, 2021).
Square brackets hold non-standard residues; d marks the D form. Peptide text beside a SMILES is read from it. * marks the point of attachment. Oic = O=C(O)[C@@H]1C[C@@H]2CCCC[C@@H]2N1; Phe(4-CN) = N#Cc1ccc(C[C@H](N)C(=O)O)cc1; Acryloyl = C=CC(=O)*

Legend:
[1] = molecular target: T1, Tyrosine-protein kinase BTK (Homo sapiens, UniProt Q06187); test: Inhibition of recombinant human N-terminal His-tagged BTK expressed in baculovirus infected in Sf9 cells incubated for 1 hr by TR-FRET assay
In short: (§1)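 Proteros reporter displacement assay. BTK is preincubated with a Cy5-labelled ATP-competitive probe, then unlabelled competitor is added and signal recorded over 1 h, in technical triplicates. Data normalized to high and low controls at each time point. IC50 is apparent after 1 h. kobs comes from a mono-exponential decay fit excluding the first point, and is refit as kobs = kinact·[I]/(KI+[I]) to give kinact, KI and kinact/KI.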

[2] = molecular target: Tyrosine-protein kinase BTK (Homo sapiens, UniProt Q06187, C481S); test: Inhibition of recombinant human N-terminal His-tagged BTK C481S mutant expressed in baculovirus infected in Sf9 cells incubated for 1 hr by TR-FRET assay
In short: (§2)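 Proteros reporter displacement assay: enzyme pre-incubated with Cy5-labelled ATP-competitive kinase inhibitor probe, then unlabeled competitor added. Signal recorded for 1 hour and normalized at each time-point to high (enzyme + probe, no competitor) and low (enzyme, no probe, with competitor) controls. Technical triplicates.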

[3] = system: Tyrosine-protein kinase BTK (Homo sapiens), Q06187 [C481S]; test: Inhibition of recombinant human N-terminal His-tagged BTK C481S mutant expressed in baculovirus infected in Sf9 cells assessed as residence time incubated for 1 hr by TR-FRET assay; in short: as §2
[4] = molecular target: T1, Tyrosine-protein kinase BTK; test: Inhibition of recombinant wild type human N-terminal His-tagged BTK expressed in baculovirus infected in Sf9 cells assessed as residence time incubated for 1 hr by TR-FRET assay; in short: as §2
[5] = molecular target: T1, Tyrosine-protein kinase BTK; test: Inhibition of recombinant human N-terminal His-tagged BTK expressed in baculovirus infected in Sf9 cells assessed as ratio of inactivation constant to inhibitory constant incubated for 1 hr by TR-FRET assay; in short: as §1
[6] = system: Tyrosine-protein kinase BTK (Homo sapiens), Q06187 [C481S]; test: Binding affinity to recombinant human BTK C481S mutant (389 to 659 residues) expressed in insect cells assessed as change in melting temperature at 50 uM incubated for 120 mins by thermal shift assay
In short: (§3)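 BTK (389-659), wild-type or C481S, at 5 μM with 50 μM compound for 120 min at room temperature in 20 mM HEPES pH 8.0, 0.5 mM TCEP, 150 mM NaCl, 0.01% Tween20, 0.5% DMSO. nanoDSF with a 20–95 °C ramp at 2.5 °C/min, tryptophan 350/330 nm ratio. Tm taken from the first-derivative maximum, three technical replicates. ΔTm is Tm with compound minus apo Tm.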

[7] = system: Tyrosine-protein kinase BTK (Homo sapiens), Q06187 [C481S]; test: Binding affinity to BTK C481S mutant (unknown origin) by mass spectrometry analysis relative to control; set-up: concentration or dose not given beside the values
In short: (§4)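 Wild-type or C481S BTK incubated with compound for one hour. Samples diluted to 0.1 mg/ml protein in 5% acetonitrile/0.1% formic acid, then reversed-phase C4 LC (80 °C, acetonitrile/0.1% FA gradient, UV 214 and 280 nm) coupled to positive-mode ESI-MS for intact mass. Adduct read as the mass shift versus BTK alone.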

[8] = molecular target: T1, Tyrosine-protein kinase BTK; test: Binding affinity to BTK (unknown origin) by mass spectrometry analysis relative to control; set-up: concentration or dose not given beside the values; in short: as §4
[9] = molecular target: T1, Tyrosine-protein kinase BTK; test: Binding affinity to recombinant human BTK (389 to 659 residues) expressed in insect cells assessed as change in melting temperature at 50 uM incubated for 120 mins by thermal shift assay; in short: as §3
[10] = molecular target: T1, Tyrosine-protein kinase BTK; test: Inhibition of recombinant human N-terminal His-tagged BTK expressed in baculovirus infected in Sf9 cells assessed as inhibitory constant incubated for 1 hr by TR-FRET assay; in short: as §1
[11] = molecular target: T1, Tyrosine-protein kinase BTK; test: Inhibition of recombinant human N-terminal His-tagged BTK expressed in baculovirus infected in Sf9 cells assessed as inactivation constant incubated for 1 hr by TR-FRET assay; in short: as §1

Tyrosine-protein kinase BTK (Homo sapiens, UniProt Q06187, C481S), sequence (Q06187 2-659 C481S limits assumed): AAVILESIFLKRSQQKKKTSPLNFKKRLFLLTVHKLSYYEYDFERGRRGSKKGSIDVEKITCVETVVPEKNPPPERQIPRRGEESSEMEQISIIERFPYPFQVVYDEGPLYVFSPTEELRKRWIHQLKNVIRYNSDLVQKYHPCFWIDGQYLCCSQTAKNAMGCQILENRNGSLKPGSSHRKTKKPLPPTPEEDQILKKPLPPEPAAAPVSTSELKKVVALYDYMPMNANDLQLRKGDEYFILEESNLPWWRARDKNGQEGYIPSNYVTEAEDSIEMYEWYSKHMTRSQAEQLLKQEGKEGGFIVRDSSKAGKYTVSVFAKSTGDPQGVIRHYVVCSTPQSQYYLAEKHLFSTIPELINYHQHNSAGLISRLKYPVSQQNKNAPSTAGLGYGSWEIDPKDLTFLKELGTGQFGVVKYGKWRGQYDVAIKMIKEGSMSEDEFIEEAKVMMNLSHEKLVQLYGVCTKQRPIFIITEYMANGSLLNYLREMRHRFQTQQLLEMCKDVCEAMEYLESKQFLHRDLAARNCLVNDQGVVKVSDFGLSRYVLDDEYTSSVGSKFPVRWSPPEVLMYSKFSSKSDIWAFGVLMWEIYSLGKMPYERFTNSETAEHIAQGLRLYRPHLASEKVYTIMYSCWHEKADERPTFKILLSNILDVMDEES
T1 sequence (Q06187 whole entry): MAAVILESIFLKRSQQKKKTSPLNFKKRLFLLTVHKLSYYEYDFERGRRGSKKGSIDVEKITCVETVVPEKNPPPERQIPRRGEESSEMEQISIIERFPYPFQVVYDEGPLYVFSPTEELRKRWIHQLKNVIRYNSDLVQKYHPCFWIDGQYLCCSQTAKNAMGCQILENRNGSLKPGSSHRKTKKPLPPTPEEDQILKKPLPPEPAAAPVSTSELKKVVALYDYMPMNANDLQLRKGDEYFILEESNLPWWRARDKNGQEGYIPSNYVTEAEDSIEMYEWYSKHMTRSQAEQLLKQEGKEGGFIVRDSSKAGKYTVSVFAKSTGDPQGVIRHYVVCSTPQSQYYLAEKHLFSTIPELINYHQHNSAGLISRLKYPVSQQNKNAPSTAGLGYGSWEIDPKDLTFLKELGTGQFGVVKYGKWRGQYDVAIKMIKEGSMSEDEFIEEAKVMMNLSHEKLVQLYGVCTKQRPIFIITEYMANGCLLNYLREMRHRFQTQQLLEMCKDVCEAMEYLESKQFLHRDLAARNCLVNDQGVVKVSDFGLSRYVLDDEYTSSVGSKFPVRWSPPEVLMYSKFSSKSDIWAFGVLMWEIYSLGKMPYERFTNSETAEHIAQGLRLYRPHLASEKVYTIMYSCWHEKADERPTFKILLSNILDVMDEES
Tyrosine-protein kinase BTK (Homo sapiens), Q06187 [C481S], sequence (Q06187 whole entry C481S, the tested form may be a part): as the sequence (Q06187 whole entry) above, with C481S counted along it

CNC(=O)[C@H]1Cc2c([nH]c3ccccc23)CN1C(=O)[C@@H](Cc1ccccc1)NC(=O)c1c[nH]c(C(N)=O)c1
IC50 [1]: 22.7 nM
IC50 [2]: 56.2 nM
TIME [3]: 0.233 h
TIME [4]: 0.567 h

C=CC(=O)N1CCC[C@H](CC(=O)N2Cc3[nH]c4ccccc4c3C[C@@H]2C(=O)NC)C1
Ratio [5]: 59.2 s⁻¹ M⁻¹
ΔTm [6]: 0.1 °C
Activity [7]: 0%
Activity [8]: 97.9%
IC50 [1]: 4760 nM
ΔTm [9]: 6.55 °C
IC50 [2]: > 59200 nM

CNC(=O)[C@@H](Cc1ccc(C#N)cc1)NC(=O)[C@@H](NC(=O)[C@]1(C)CO1)[C@@H](C)OC(C)(C)C
Ratio [5]: 6580 s⁻¹ M⁻¹
ΔTm [6]: 0.23 °C
Activity [7]: 0%
Activity [8]: 92.3%
IC50 [1]: 58.1 nM
ΔTm [9]: 4.51 °C
IC50 [2]: > 59200 nM
Ki [10]: 1250 nM
Kinact [11]: 8.22 10^-3/s

CNC(=O)[C@H]1Cc2c([nH]c3ccccc23)CN1C(=O)c1occc1CNc1ccc2nccnc2c1
ΔTm [6]: 13.4 °C
Activity [7]: 0%
Activity [8]: 0%
IC50 [1]: 3.78 nM
ΔTm [9]: 13.2 °C
IC50 [2]: 3.04 nM
TIME [3]: 0.367 h
TIME [4]: 0.15 h

CNC(=O)[C@H]1Cc2c([nH]c3ccccc23)CN1C(=O)C[C@@H](Cc1cccc(F)c1)NC(=O)C1CO1 (stereo partly specified)
Ratio [5]: 1660 s⁻¹ M⁻¹
IC50 [1]: 232 nM
IC50 [2]: > 59200 nM
Ki [10]: 9270 nM
Kinact [11]: 1.54 10^-2/s

CNC(=O)[C@@H](Cc1ccc(C#N)cc1)NC(=O)[C@@H](NC(=O)[C@@H]1CO1)c1ccccc1
Ratio [5]: 4880 s⁻¹ M⁻¹
ΔTm [6]: -0.15 °C
Activity [7]: 0%
Activity [8]: 95.2%
IC50 [1]: 84.2 nM
ΔTm [9]: 6.36 °C
IC50 [2]: > 59200 nM
Ki [10]: 1930 nM
Kinact [11]: 9.41 10^-3/s

C=CC(=O)N1[C@H](C(=O)N[C@@H](Cc2ccc(C#N)cc2)C(=O)NC)C[C@@H]2CCCC[C@@H]21 (Acryloyl-[Oic]-[Phe(4-CN)]-NHMe)
Activity [7]: 0%
Activity [8]: 94.4%
IC50 [1]: 36400 nM
IC50 [2]: > 59200 nM
